Data on three molecules can be found in ChEMBL document CHEMBL3085652, “Synthesis and antiproliferative activity of α-branched α,β-unsaturated ketones” (2013).

Holding throughout (type): functional
Test [1] relates to WiDr. The test is described as follows: Growth inhibition of human WiDr cells after 48 hrs by SRB assay. An outline of the steps:
(§1)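 Cells from an academic source, kept in 25 cm² flasks in RPMI 1640 with 5% heat-inactivated fetal calf serum. Dosing began day 1 after plating, in triplicate at several dilutions across […]. Vehicle controls got DMSO 0.25% v/v. After 48 h exposure, cells were fixed with ice-cold 50% w/v TCA for 60 min at 4 °C and stained by SRB. OD was read at 492 nm, corrected for medium-only background, and GI50 was derived from dose-response data.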

Test [2] relates to T47D. The test is described as follows: Growth inhibition of human T47D cells after 48 hrs by SRB assay. The method, boiled down:
as §1

The nature of test [3]: Growth inhibition of human HBL100 cells after 48 hrs by SRB assay. The settings on record: HBL-100, 48 h. An outline of the steps:
as §1

Test [4] has as its system HeLa. The test is described as follows: Growth inhibition of human HeLa cells after 48 hrs by SRB assay. An outline of the steps:
as §1

In test [5] the test system is SW1573. The experiment in a line: Growth inhibition of human SW1573 cells after 48 hrs by SRB assay. The settings on record: SW1573, 48 h. An outline of the steps: as §1

For the molecule `O=C(/C=C/C1CCCCC1)c1ccccc1`, the GI50 in test [1] worked out at 21 µM; in test [2] it was 15 µM; in test [3], 18 µM; in test [4], 21 µM; in test [5] it was 10 µM.

`O=C(/C=C/c1ccc(Cl)cc1Cl)c1ccccc1`: the GI50 in test [1] worked out at 20 µM; in test [2], 14 µM; in test [3], 17 µM; in test [4] it was 18 µM; in test [5], 12 µM.

In the case of `COc1cc([C@@H]2c3cc4c(cc3[C@@H](O[C@@H]3O[C@@H]5CO[C@@H](C)O[C@H]5[C@H](O)[C@H]3O)[C@H]3COC(=O)[C@H]23)OCO4)cc(OC)c1O` [ETOPOSIDE], the GI50 in test [1] was determined as 23 µM; in test [2] it was 22 µM; in test [3], 1.4 µM; in test [4] it was 3.3 µM; in test [5], 15 µM.
